Jurkat tox 60K: cytotoxicity toward Jurkat cells. Jurkat E6.1 viability, ATP luminescence, 48 h. AID 463. inhibition, % at 4 µM. 1.2% of 56,000 active;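 active = inhibition above the mean inhibition of all tested compounds plus 3 SD, cut at about 28% in these data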
D1 allo mod: allosterically modulates the human D1 dopamine receptor; P21728; HEK293 D1, CRE-luciferase, dopamine EC30 potentiation; actives deviate in either direction; B-score at 10 µM; 5.9% of 58,000 active; AID 641;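 active = luminescence count or its row- and column-corrected plate score outside the 99.7% band of the plate's sample wells, on either side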
Target sequence (P21728 whole entry, looked up): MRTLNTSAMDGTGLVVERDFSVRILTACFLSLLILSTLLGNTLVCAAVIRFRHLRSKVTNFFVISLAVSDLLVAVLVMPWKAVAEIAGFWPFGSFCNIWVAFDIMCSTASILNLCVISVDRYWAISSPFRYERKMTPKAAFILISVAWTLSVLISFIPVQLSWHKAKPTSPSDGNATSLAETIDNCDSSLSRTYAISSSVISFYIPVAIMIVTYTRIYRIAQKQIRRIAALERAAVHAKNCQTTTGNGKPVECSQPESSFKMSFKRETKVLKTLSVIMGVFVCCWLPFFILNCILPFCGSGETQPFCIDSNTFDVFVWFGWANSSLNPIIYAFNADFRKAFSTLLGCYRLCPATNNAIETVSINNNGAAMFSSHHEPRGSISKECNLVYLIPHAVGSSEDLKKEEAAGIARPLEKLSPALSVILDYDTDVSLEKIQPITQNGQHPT
Htt clearance: compounds clearing mutant huntingtin protein | inhibition, % at 1.5 µM | AID 853 | HeLa Exon1htt(103Q)mCFP, aggregate imaging; zero = plate's median compound well | 0.42% of 47,000 active;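 active = inhibition of aggregate fluorescence above about 70%, also judged a hit by eye on the cell image, limit read from the data, passing the limit was not always enough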;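 also: cells exposed to compound for three days before fixation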
M1 ag: activates the M1 muscarinic receptor. CHO-M1 cells, Fluo-4 calcium fluorescence, agonist mode; hits give high values. B-score at 10 µM. 3% of 64,000 active. AID 626;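 active = fluorescence rise, raw or as B-score row- and column-corrected plate score, outside the 99.7% band of its plate's samples, either direction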
M1 antag: blocks the rat M1 muscarinic receptor response to acetylcholine; P08482; CHO-M1 cells, Fluo-4 calcium, ACh EC80 antagonist mode; hits give low values; 3.4% of 64,000 active; B-score at 10 µM;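 active = calcium fluorescence response, raw or row-and-column corrected B-score, differing from the plate sample mean either way at a set confidence level, mostly lower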
HEK293 NFkB inh: lowers PMA/ionomycin-induced NF-kB signal in HEK293 cells. HEK-293 NF-kB luciferase reporter, luminescence. inhibition, % at 3 µM. 0.21% of 62,000 active. AID 465;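 active = inhibition above the mean of all tested compounds plus 3 SD, cut at about 40% in these data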;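 also: 0% = stimulated DMSO wells and 100% = 10 µM reference inhibitor 5653914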
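Timing: 1 h pretreatment, 16 h stimulation, 37 °C; system: HEK-293 cells with stable firefly luciferase reporter driven by four HIV NF-kB elements; doses: 3 µM once, 0.30% DMSO; measured by: luciferase luminescence; control set: DMSO and 10 µM reference inhibitor; repeats: single test; reagent: PMA plus ionomycin mix as NF-kB-activating stimulus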
D1 PAM confirm: D1 receptor (human) allosteric modulation, confirmed | shares compounds with D1 allo mod | HEK293 D1 CRE-luciferase, dopamine EC30 potentiation; hits give high values | luminescence at 10 µM | 88% of 2,200 active | AID 642;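 active = luminescence in either of two replicates above the same-plate mean plus 3 SD of the low-dose dopamine control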
D1 no dopamine: activates D1 CRE-luciferase signal without dopamine present. shares compounds with D1 allo mod. HEK293 D1 CRE-luciferase, luminescence, no dopamine; hits give high values. luminescence at 10 µM. 0.8% of 1,900 active. AID 646; in the data active = luminescence above about 3900
Isoprot counter: isoproterenol response counter-screen activity for D1 modulators. shares compounds with D1 allo mod. HEK293 D1 CRE-luciferase, isoproterenol EC30 counter-screen; hits give high values. luminescence at 10 µM. 63% of 2,200 active;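 active = luminescence in either replicate above plate mean of wells with a partly effective reference agonist dose plus 3 SD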;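 also: isoproterenol raises cAMP through native beta-adrenoceptor Gs so signal bypasses D1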
* hit, by the source's call; / = not tested or not shown. A selection: hits, their analogues and other compounds. The true share with any hit is near 9.5%.

SMILES	Jurkat tox 60K	D1 allo mod	Htt clearance	M1 ag	M1 antag	HEK293 NFkB inh	D1 PAM confirm	D1 no dopamine	Isoprot counter
COc1ccc(-c2nc(CSCC(=O)N3CCc4ccccc43)c(C)o2)cc1OC	-0.5	3.81*	-51.2	-2.45	-1.45	-16.1	11284*	1596	4544*
CCOC(=O)c1sc(N)nc1-c1ccccc1	-13.7	11.7*	/	0.492	0.728	2.5	13660*	1536	3220*
COc1ccccc1-c1cc(C2CC2)nc(N)c1C#N	-1.6	9.4*	18.1	0.0311	-0.164	-10.1	11344*	1800	3600*
COc1ccccc1-c1nnc(SCC(=O)OC(C)C)o1	-0.3	-1.19	24.3	-0.476	-0.104	2.3	/	/	/
Cc1ccc(S(=O)(=O)N(C)CC(=O)Nc2ccncc2)cc1	6.3	0.0373	/	0.0515	-0.0349	7.2	/	/	/
O=C(CCCC(=O)n1cnc2ccccc21)n1cnc2ccccc21	-13.4	0.0517	/	-0.245	1.04	-2.7	/	/	/
CCC(C)c1cc(S(=O)(=O)N2CCOCC2)ccc1OC (stereo unspecified)	3.7	9.49*	-75.4	0.623	0.322	14.4	11376*	/	3288*
CC(C)(C)NC(=O)CN(Cc1cccnc1)C(=O)c1csnn1	5.6	0.956	58.5	-0.2	-0.00484	24.5	/	/	/
Nn1c(Nc2ccccc2)nc2ccccc2c1=O	-0.6	0.214	2.1	-0.655	-0.653	2.7	/	/	/
N#Cc1cc2c(nc1SCC(=O)Nc1sc3c(c1C#N)CCC3)CCCCC2	-0.2	5.98*	/	-0.0838	1.28	-8.9	10448*	1704	3236*
CCn1cnc2scc(-c3ccccc3)c2c1=O	3.7	14.8*	/	-1.19	10.4*	11.3	14788*	/	3448*
O=C(c1ccccc1)c1coc2ccc(O)c(CN3CCOCC3)c12	-3.6	7.59*	-24.8	-0.454	0.714	23.9	13536*	1636	3372*
Cc1noc(/C=C/N(C)C)c1S(=O)(=O)N1CCCC(C(=O)NC(C)c2ccccc2)C1 (stereo unspecified)	8.0	/	-14.2	-0.406	0.00258	17.9	/	/	/
CC(C)CN1CN(S(=O)(=O)c2cccs2)c2nc3ccccc3nc21	-2.2	11.4*	/	-0.523	-0.242	6.7	18664*	1708	3524*
COc1cc(Cl)c(S(=O)(=O)NCc2cccnc2)cc1Cl	1.5	-0.005	/	-0.235	0.0615	12.8	/	/	/
O=C(Oc1ccccc1)c1c(Cl)cccc1P(=O)(O)O	/	/	/	-0.757	-0.732	/	/	/	/
CC1CCN(C2=NC(=O)/C(=C/c3cn(-c4ccccc4)nc3-c3cccc(S(=O)(=O)N(C)C)c3)S2)CC1	/	/	44.2	/	/	/	/	/	/
Cc1cc2nc(-c3ccc(NC(=O)C(C)C)cc3)oc2cc1C	-3.6	5.79*	/	-0.959	0.37	-68.5	3212	1136	1808
CCN(CC)c1ccc2cc(C(N)=O)c(=O)oc2c1	/	/	4.8	/	/	/	/	/	/
COC(=O)c1ccc(CNC(=O)COc2ccccc2Br)o1	-7.5	-0.335	35.9	-0.0303	-0.44	11.1	/	/	/
CN(C)c1ccc(C2NCC(CCl)O2)cc1 (stereo unspecified)	/	/	11.8	/	/	/	/	/	/
CN(C)CCCN1C(=O)c2oc3ccc(F)cc3c(=O)c2C1c1cccnc1 (stereo unspecified)	-7.4	-0.533	/	-0.776	-0.0024	7.5	/	/	/
Cc1nc(NS(=O)(=O)c2ccccc2)sc1NC(=O)OC(C)C	/	2.36*	/	-0.0135	-0.894	/	4964	/	2348
COc1ccc(-c2cc(C(F)(F)F)nc(SCC(=O)N3CC(C)OC(C)C3)n2)cc1OC (stereo unspecified)	-0.3	6.22*	23.2	0.33	-0.184	2.3	18852*	1628	5964*
COc1cc(NC2c3ncccc3C(=O)N2Cc2ccco2)cc(OC)c1 (stereo unspecified)	0.9	12.3*	3.8	-0.249	0.203	8.1	14836*	1576	4156*
Cc1cc(C)n2nc[n+](C)c2n1	6.1	-0.721	-13.1	-0.702	0.4	13.0	/	/	/
N#Cc1ccccc1Cn1c(=O)n(Cc2ccc(C(=O)NCc3ccco3)cc2)c(=O)c2ccccc21	-4.0	4.38*	/	-0.737	0.898	21.7	18988*	1796	7356*

Source: PubChem BioAssay
